# In ChEMBL document CHEMBL2029237, “Melanin-concentrating hormone receptor 1 antagonists. Synthesis and structure-activity relationships of novel 3-(aminomethyl)quinolines” (J Med Chem, 2012):
# Columns and labels:
# [1] = target: T1, Melanin-concentrating hormone receptor 1 (Homo sapiens, UniProt Q99705); experiment: Displacement of [125I]MCH from human MCHR1 expressed in CHO cells after 1 hr by scintillation counting; type: cell-based
# Procedure, shortened: (§1)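 CHO cell membranes stably expressing human or rat MCHR1 incubated 1 h at room temperature with [125I]MCH(4−19) and compound at various concentrations. Filtration through GF/C glass filters, bound radioactivity counted by scintillation. IC50 from one experiment in duplicate.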
# [2] = target: T2, 5-hydroxytryptamine receptor 2C (Homo sapiens, UniProt P28335); experiment: Displacement of [3H]mesulergine from human 5HT2C receptor expressed in CHO cells after 1 hr by scintillation counting; type: cell-based
# T2 sequence (P28335 whole entry): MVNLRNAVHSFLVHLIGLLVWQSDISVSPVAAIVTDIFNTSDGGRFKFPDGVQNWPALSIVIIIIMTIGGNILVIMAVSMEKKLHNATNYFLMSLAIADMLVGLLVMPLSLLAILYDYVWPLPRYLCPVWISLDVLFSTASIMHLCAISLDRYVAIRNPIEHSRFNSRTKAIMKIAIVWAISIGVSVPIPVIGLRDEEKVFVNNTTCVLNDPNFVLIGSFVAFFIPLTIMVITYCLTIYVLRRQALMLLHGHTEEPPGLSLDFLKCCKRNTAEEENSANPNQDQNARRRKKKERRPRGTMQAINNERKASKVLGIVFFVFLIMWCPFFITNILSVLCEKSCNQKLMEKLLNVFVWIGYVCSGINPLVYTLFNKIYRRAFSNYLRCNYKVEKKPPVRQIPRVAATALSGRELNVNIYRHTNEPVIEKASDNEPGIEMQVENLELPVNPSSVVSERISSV
# Procedure, shortened: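 Membranes from CHO cells stably expressing human 5-HT2c incubated 1 h at room temperature with [3H]mesulergine and compound at various concentrations. Terminated by GF/C filtration, filter radioactivity counted by scintillation. IC50 from one experiment in duplicate.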
# [3] = target: T1, Melanin-concentrating hormone receptor 1; experiment: Antagonist activity at human MCHR1 expressed in CHO cells assessed as inhibition of MCH-induced [3H]arachidonic acid release […] by liquid scintillation counting; type: functional, cell-based; conditions: in the assay text read “45 mins” for “16 hrs”
# Procedure, shortened: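 Human MCHR1-CHO cells seeded at 50 000/well, cultured 1 day, then loaded with [3H]arachidonic acid (0.2 μCi/well) for 16 h. Washed with DMEM containing 20 mM HEPES pH 7.4 and 0.2% BSA. Compound preincubated 30 min at 37 °C, MCH added, 45 min incubation, medium radioactivity by liquid scintillation.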
# [4] = Solubility of the compound in JP2 solution at 10 mM; type: physicochemical
# Procedure, shortened: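 The 10 mM DMSO solution of compound was added to JP2 until opalescence appeared.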
# Rattus norvegicus [5] = experiment: Antiobesity activity in high-fat diet fed Fischer 344 rat DIO model assessed as inhibition of food intake at 10 mg/kg, po after 6 hrs; type: functional; conditions: Fischer 344, 6 h
# Procedure, shortened: (§2)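 Male 52-week-old F344/Jcl rats on high-fat diet from 5 weeks of age, housed singly, grouped by overnight food intake and body weight. Oral dosing at 15:00 in 0.5% methylcellulose suspension, 2 mL/kg, against vehicle controls; six rats per group.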
# Rattus norvegicus [6] = experiment: Antiobesity activity in high-fat diet fed Fischer 344 rat DIO model assessed as inhibition of food intake at 1 mg/kg, po after 6 hrs; type: functional; conditions: Fischer 344, 6 h
# Procedure, shortened: (§3)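 Male F344/Jcl rats, 52 weeks old, fed high-fat diet from 5 weeks of age, housed singly and acclimated to oral water dosing; grouped by overnight food intake and body weight. Single oral dose at 15:00 as 0.5% methylcellulose suspension, 2 mL/kg, six rats per group; vehicle controls. Cumulative food intake at 6 and 17 h; percent inhibition versus control, mean ± SD.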
# [7] = Volume of distribution at the steady state in Fischer 344 rat at 0.3 mg/kg, iv; type: ADME, organism-based; design: dose 0.3 mg/kg, route intravenous; conditions: in vivo, read-out: Vdss
# Mus musculus [8] = experiment: Antiobesity activity in MCHR1-deficient mouse assessed as inhibition of food intake at 3 mg/kg, po qd for 2 days; type: functional; conditions: 48 h
# Procedure, shortened: (§4)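 Male MCHR1-deficient mice and wild-type littermates, 34 weeks old, on high-fat diet from 5 weeks of age, housed singly. Grouped by food intake days −5 to −1 and day −1 body weight. Oral dosing at 16:00 on days 0 and 1 in 0.5% methylcellulose suspension, 10 mL/kg, against vehicle controls; six mice per group.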
# Rattus norvegicus [9] = experiment: Antiobesity activity in high-fat diet fed Fischer 344 rat DIO model assessed as inhibition of food intake at 10 mg/kg, po after 17 hrs; type: functional; conditions: Fischer 344, 17 h; procedure, shortened: as §2
# Rattus norvegicus [10] = experiment: Antiobesity activity in po dosed high-fat diet fed Fischer 344 rat DIO model assessed as inhibition of food intake after 17 hrs; type: functional, organism-based; procedure, shortened: as §2
# [11] = AUC in Fischer 344 rat at 1 mg/kg, po; type: ADME, organism-based; design: dose 1 mg/kg, route oral; conditions: plasma
# [12] = target: Melanin-concentrating hormone receptor 1 (Rattus norvegicus, UniProt P97639); experiment: Displacement of [125I]MCH from rat MCHR1 expressed in CHO cells after 1 hr by scintillation counting; type: cell-based; procedure, shortened: as §1
# Sequence of Melanin-concentrating hormone receptor 1 (Rattus norvegicus, UniProt P97639) (P97639 whole entry): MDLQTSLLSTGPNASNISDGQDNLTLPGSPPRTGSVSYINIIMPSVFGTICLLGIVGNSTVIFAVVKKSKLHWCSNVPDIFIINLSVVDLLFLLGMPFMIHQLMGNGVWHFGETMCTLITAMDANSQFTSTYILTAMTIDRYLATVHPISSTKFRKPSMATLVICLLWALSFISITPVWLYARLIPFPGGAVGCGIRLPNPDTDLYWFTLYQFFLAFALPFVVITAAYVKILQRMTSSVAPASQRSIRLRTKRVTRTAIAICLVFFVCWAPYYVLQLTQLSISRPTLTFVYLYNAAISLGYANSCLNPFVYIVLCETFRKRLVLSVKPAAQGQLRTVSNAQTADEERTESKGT
# [13] = Cmax in Fischer 344 rat brain at 1 mg/kg, po; type: ADME, organism-based; design: dose 1 mg/kg, route oral
# [14] = Bioavailability in Fischer 344 rat; type: ADME, organism-based; conditions: in vivo
# Brain = experiment: AUC in Fischer 344 rat brain at 1 mg/kg, po; type: ADME, organism-based; design: dose 1 mg/kg, route oral; conditions: in vivo
# Mus musculus [15] = experiment: Antiobesity activity in high-fat diet given wild type mouse assessed as inhibition of food intake at 10 mg/kg, po qd for 2 days; type: functional; conditions: 48 h; procedure, shortened: as §4
# [16] = Tmax in Fischer 344 rat brain at 1 mg/kg, po; type: ADME, organism-based; design: dose 1 mg/kg, route oral
# Rattus norvegicus [17] = experiment: Antiobesity activity in high-fat diet fed Fischer 344 rat DIO model assessed as inhibition of food intake at 3 mg/kg, po after 17 hrs; type: functional; conditions: Fischer 344, 17 h; procedure, shortened: as §2
# [18] = Total clearance in Fischer 344 rat at 0.3 mg/kg, iv; type: ADME, organism-based; design: dose 0.3 mg/kg, route intravenous; conditions: in vivo
# Rattus norvegicus [19] = experiment: Antiobesity activity in high-fat diet fed Fischer 344 rat DIO model assessed as inhibition of food intake at 1 mg/kg, po after 17 hrs; type: functional; conditions: Fischer 344, 17 h; procedure, shortened: as §3
# [20] = Half life in Fischer 344 rat at 0.3 mg/kg, iv; type: ADME, organism-based; design: dose 0.3 mg/kg, route intravenous; conditions: in vivo
# Rattus norvegicus [21] = experiment: Antiobesity activity in high-fat diet fed Fischer 344 rat DIO model assessed as inhibition of food intake at 3 mg/kg, po after 6 hrs; type: functional; conditions: Fischer 344, 6 h; procedure, shortened: as §2
# [22] = Tmax in Fischer 344 rat at 1 mg/kg, po; type: ADME, organism-based; design: dose 1 mg/kg, route oral; conditions: in vivo
# [23] = Cmax in Fischer 344 rat at 1 mg/kg, po; type: ADME, organism-based; design: dose 1 mg/kg, route oral; conditions: in vivo
# Mus musculus [24] = experiment: Antiobesity activity in high-fat diet given wild type mouse assessed as inhibition of food intake at 3 mg/kg, po qd for 2 days; type: functional; conditions: 48 h; procedure, shortened: as §4
# Mus musculus [25] = experiment: Antiobesity activity in MCHR1-deficient mouse assessed as inhibition of food intake at 10 mg/kg, po qd for 2 days; type: functional; conditions: 48 h; procedure, shortened: as §4
# T1 sequence (Q99705 whole entry): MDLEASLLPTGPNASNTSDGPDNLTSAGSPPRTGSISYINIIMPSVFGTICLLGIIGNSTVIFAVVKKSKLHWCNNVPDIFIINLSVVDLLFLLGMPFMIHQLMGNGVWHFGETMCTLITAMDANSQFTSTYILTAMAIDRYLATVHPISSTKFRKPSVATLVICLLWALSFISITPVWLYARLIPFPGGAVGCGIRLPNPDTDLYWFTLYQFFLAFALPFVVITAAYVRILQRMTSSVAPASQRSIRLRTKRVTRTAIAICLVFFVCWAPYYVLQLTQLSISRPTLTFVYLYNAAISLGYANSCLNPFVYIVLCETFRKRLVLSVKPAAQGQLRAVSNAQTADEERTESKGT
compound,measurement,setting,value
O=C(Nc1ccc2cc(CN3CCCC3)cnc2c1)c1ccc(-c2ccc(F)cc2)cc1,IC50,[1],2.8 nM
same,IC50,[2],160 nM
same,IC50,[3],9.2 nM
same,solubility,[4],1.5 µg/mL
Cc1c(NC(=O)c2ccc(-c3ccc(Cl)cc3)cc2)ccc2cc(CN3CCCC3)cnc12,IC50,[1],0.36 nM
same,IC50,[2],> 1000 nM
same,IC50,[3],7.6 nM
CCc1c(NC(=O)c2ccc(-c3ccc(F)cc3)cc2)ccc2cc(CN3CCCC3)cnc12,IC50,[1],100 nM
same,IC50,[2],> 1000 nM
Cc1c(NC(=O)c2ccc(-c3ccc(F)cc3)cc2)ccc2cc(CN3CCCC3)cnc12,inhibition in vivo at 10 mg/kg,Rattus norvegicus [5],55.7%
same,inhibition in vivo at 1 mg/kg,Rattus norvegicus [6],18.8%
same,Vd,[7],20 L/kg
same,IC50,[1],0.54 nM
same,inhibition in vivo at 3 mg/kg,Mus musculus [8],4.1%
same,IC50,[2],> 1000 nM
same,inhibition in vivo at 10 mg/kg,Rattus norvegicus [9],45.8%
same,inhibition,Rattus norvegicus [10],Dose-dependent effect
same,AUC,[11],160 ng·h/mL
same,IC50,[12],1.7 nM
same,Cmax,[13],610 ng/g
same,bioavailability,[14],39%
same,AUC,Brain,9343 ng·h/g
same,inhibition in vivo at 10 mg/kg,Mus musculus [15],13.2%
same,Tmax,[16],8 h
same,IC50,[3],2.8 nM
same,inhibition in vivo at 3 mg/kg,Rattus norvegicus [17],28.9%
same,clearance,[18],40 mL/min/kg
same,inhibition in vivo at 1 mg/kg,Rattus norvegicus [19],15.5%
same,half-life,[20],7.7 h
same,inhibition in vivo at 3 mg/kg,Rattus norvegicus [21],36.7%
same,Tmax,[22],4 h
same,Cmax,[23],9 ng/mL
same,inhibition in vivo at 3 mg/kg,Mus musculus [24],10.2%
same,inhibition in vivo at 10 mg/kg,Mus musculus [25],5.7%
Cc1ccc(-c2ccc(C(=O)Nc3ccc4cc(CN5CCCC5)cnc4c3C)cc2)cc1,IC50,[1],1 nM
same,IC50,[2],540 nM
same,IC50,[3],11 nM
COc1ccc(-c2ccc(C(=O)Nc3ccc4cc(CN5CCCC5)cnc4c3)cc2)cc1,IC50,[1],3.7 nM
same,IC50,[2],> 1000 nM
Cc1ccc(C2CCN(C(=O)Nc3ccc4cc(CN5CCCC5)cnc4c3)CC2)cc1,IC50,[1],23 nM
COc1ccc(C2CCN(C(=O)Nc3ccc4cc(CN5CCCC5)cnc4c3)CC2)cc1,IC50,[1],48 nM
Cc1cc2cc(CN3CCCC3)cnc2cc1NC(=O)c1ccc(-c2ccc(F)cc2)cc1,IC50,[1],1.3 nM
same,IC50,[2],7.4 nM
same,IC50,[3],10 nM
COc1ccc(-c2ccc(C(=O)Nc3ccc4cc(CN5CCCC5)cnc4c3C)cc2)cc1,IC50,[1],0.53 nM
same,IC50,[2],> 1000 nM
same,IC50,[3],4.3 nM
O=C(Nc1ccc2cc(CN3CCCC3)cnc2c1)c1ccc(-c2ccc(F)cc2)nc1,IC50,[1],25 nM
same,IC50,[2],830 nM
O=C(Nc1ccc2cc(CN3CCCC3)cnc2c1)c1ccc(-c2ccccc2)cc1,IC50,[1],13 nM
same,IC50,[2],310 nM
O=C(Nc1cc2ncc(CN3CCCC3)cc2cc1Cl)c1ccc(-c2ccc(F)cc2)cc1,IC50,[1],1.4 nM
same,IC50,[2],240 nM
same,IC50,[3],12 nM
O=C(Nc1ccc2cc(CN3CCCC3)ccc2c1)c1ccc(-c2ccc(F)cc2)cc1,IC50,[1],0.76 nM
same,IC50,[2],120 nM
same,IC50,[3],9 nM
same,solubility,[4],0.11 µg/mL
O=C(Nc1ccc2nc(CN3CCCC3)ccc2c1)c1ccc(-c2ccc(F)cc2)cc1,IC50,[1],2.7 nM
same,IC50,[2],36 nM
same,IC50,[3],40 nM
O=C(Nc1ccc2cc(CN3CCCC3)cnc2c1F)c1ccc(-c2ccc(F)cc2)cc1,IC50,[1],0.92 nM
same,IC50,[2],78 nM
same,IC50,[3],2.3 nM
O=C(Nc1ccc2cc(CN3CCCC3)cnc2c1)N1CCC(c2ccccc2)CC1,IC50,[1],100 nM
O=C(Nc1ccc2cc(CN3CCCC3)cnc2c1)N1CCC(c2ccc(Cl)cc2)CC1,IC50,[1],6.6 nM
same,IC50,[2],55 nM
CC(C)CC(N(C)C)C1(c2ccc(Cl)cc2)CCC1 (stereo unspecified) [SIBUTRAMINE],inhibition in vivo at 1 mg/kg,Rattus norvegicus [6],34.6%
same,inhibition in vivo at 1 mg/kg,Rattus norvegicus [19],25.8%
O=C(Nc1ccc2cc(CN3CCCC3)cnc2c1)c1ccc(-c2ccccc2)nc1,IC50,[1],73 nM
O=C(Nc1ccc2c(c1)CCC(CN1CCCC1)=C2)c1ccc(-c2ccc(F)cc2)cc1,IC50,[2],0.53 nM
same,IC50,[3],17 nM
same,solubility,[4],< 0.03 µg/mL
Cc1c(NC(=O)c2ccc(-c3ccccc3)cc2)ccc2cc(CN3CCCC3)cnc12,IC50,[1],1.8 nM
same,IC50,[2],760 nM
same,IC50,[3],7 nM
COc1ccc(-c2ccc(C(=O)Nc3ccc4cc(CN5CCCC5)cnc4c3)cn2)cc1,IC50,[1],26 nM
O=C(Nc1ccc2cc(CN3CCCC3)cnc2c1)N1CCC(c2ccc(F)cc2)CC1,IC50,[1],35 nM
COc1c(NC(=O)c2ccc(-c3ccc(F)cc3)cc2)ccc2cc(CN3CCCC3)cnc12,IC50,[1],110 nM
O=C(Nc1ccc2cc(CN3CCCC3)cnc2c1)c1ccc(-c2ccc(Cl)cc2)nc1,IC50,[1],4.1 nM
same,IC50,[2],930 nM
same,IC50,[3],14 nM
Cc1ccc(-c2ccc(C(=O)Nc3ccc4cc(CN5CCCC5)cnc4c3)cc2)cc1,IC50,[1],2.2 nM
same,IC50,[2],660 nM
O=C(Nc1cc2ncc(CN3CCCC3)cc2cc1F)c1ccc(-c2ccc(F)cc2)cc1,IC50,[1],1.4 nM
same,IC50,[2],280 nM
same,IC50,[3],8.4 nM
O=C(Nc1ccc2c(c1)OCC(CN1CCCC1)=C2)c1ccc(-c2ccc(F)cc2)cc1,IC50,[1],0.91 nM
same,IC50,[2],3.1 nM
same,IC50,[3],10 nM
same,solubility,[4],0.17 µg/mL
O=C(Nc1ccc2cc(CN3CCCC3)cnc2c1)c1ccc(-c2ccc(Cl)cc2)cc1,IC50,[1],0.74 nM
same,IC50,[2],630 nM
same,IC50,[3],8.5 nM
Cc1ccc(-c2ccc(C(=O)Nc3ccc4cc(CN5CCCC5)cnc4c3)cn2)cc1,IC50,[1],18 nM
same,IC50,[2],570 nM
